The results in this text go back to ChEMBL document CHEMBL4257507, “Evaluation of A-ring fused pyridine d-modified androstane derivatives for antiproliferative and aldo-keto reductase 1C3 inhibitory activity” (Medchemcomm, 2018).

In the first data set the test system is MCF7. In words: Antiproliferative activity against human MCF7 cells after 48 hrs by MTT assay. The data set is classed as functional, cell-based. To be noted: MCF7, 48 h. In outline: (§1)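 Cells grown in DMEM with 10% FCS and antibiotics at 37 °C, 5% CO2. Only viable cells from passages 3–10 were used. Seeded at 5000 cells/well and left overnight, then exposed 48 h to five concentrations from 10–8 to 10–4 M. MTT was added, formazan dissolved in acidified 2-propanol and read at 540/690 nm. Two independent experiments, each in quadruplicate. IC50 by median effect analysis.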
In general terms: Tetrazolium assays rely on reduction of a dye to a coloured formazan, in cell work by metabolically active cells.
The IC50 is the concentration needed to halve the response being measured. With `C[C@]12CC[C@H]3[C@@H](CC(=O)[C@H]4c5cccnc5CC[C@@]43C)[C@@H]1CC(=O)OC2`, the IC50 is > 100 µM.

Another data set relates to MDA-MB-231. In words: Antiproliferative activity against human MDA-MB-231 cells after 48 hrs by MTT assay. The data set is classed as functional, cell-based. To be noted: MDA-MB-231, 48 h. The method in brief:
as §1
`C[C@]12CC[C@H]3[C@@H](CC(=O)[C@H]4c5cccnc5CC[C@@]43C)[C@@H]1CC(=O)OC2`: the 50% inhibitory concentration (IC50) is > 100 µM.

The subject of another data set is PC-3. In words: Antiproliferative activity against human PC3 cells after 48 hrs by MTT assay. To be noted: PC-3, 48 h. The data set is classed as functional, cell-based. In outline:
as §1
Regarding `C[C@]12CC[C@H]3[C@@H](CC(=O)[C@H]4c5cccnc5CC[C@@]43C)[C@@H]1CC(=O)OC2`, the IC50 was > 100 µM.

The next data set deals with HeLa. As to the kind of experiment: Antiproliferative activity against human HeLa cells after 48 hrs by MTT assay. The data set is classed as functional, cell-based.
Settings: not given; call rule not given here
The method in brief:
as §1
Consider `C[C@]12CC[C@H]3[C@@H](CC(=O)[C@H]4c5cccnc5CC[C@@]43C)[C@@H]1CC(=O)OC2`, for which the IC50 is > 100 µM.

The next data set relates to HT-29. As to the kind of experiment: Antiproliferative activity against human HT-29 cells after 48 hrs by MTT assay. The data set is classed as functional, cell-based. Conditions: HT-29, 48 h. In outline: as §1
The compound `C[C@]12CC[C@H]3[C@@H](CC(=O)[C@H]4c5cccnc5CC[C@@]43C)[C@@H]1CC(=O)OC2` yielded an IC50 of 0.06 µM.

The next data set deals with A549. As to the kind of experiment: Antiproliferative activity against human A549 cells after 48 hrs by MTT assay. The data set is classed as functional, cell-based. Conditions: A549, 48 h. The method in brief:
as §1
Consider `C[C@]12CC[C@H]3[C@@H](CC(=O)[C@H]4c5cccnc5CC[C@@]43C)[C@@H]1CC(=O)OC2`, for which the IC50 was > 100 µM.

The subject of the next data set is MRC5. As to the kind of experiment: Antiproliferative activity against human MRC5 cells after 48 hrs by MTT assay. The data set is classed as cell-based. Conditions: MRC5, 48 h. In outline: as §1
`C[C@]12CC[C@H]3[C@@H](CC(=O)[C@H]4c5cccnc5CC[C@@]43C)[C@@H]1CC(=O)OC2`: the IC50 was > 100 µM.

Another data set has as its system MCF7. In words: Antiproliferative activity against human MCF7 cells. The data set is classed as functional, cell-based.
Settings: not given
The method in brief: (§2)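 MTT assay. Cells were grown in DMEM ([…]) with 10% FCS and antibiotics/antimycotic at 37 °C and 5% CO2. Viable cells from passages 3–10 were seeded at 5000 per well and left overnight. They were then exposed for 48 h to five concentrations from 10–8 to 10–4 M. Absorbance was read at 540/690 nm. Two independent experiments were run in quadruplicate, and IC50 was derived by median effect analysis.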
As to `C[C@]12CC[C@H]3[C@@H](CCC4=CC(=O)CC[C@@]43C)[C@@H]1CC(=O)OC2`, the concentration for half-maximal inhibition (IC50) was > 100 µM.
Turning to `C[C@]12CCC(=O)C=C1CC[C@@H]1[C@@H]2CC[C@]2(C)/C(=C/c3ccccn3)CC[C@@H]12`, the IC50 was > 100 µM.

The subject of the next data set is MDA-MB-231. In words: Antiproliferative activity against human MDA-MB-231 cells. The data set is classed as functional, cell-based.
Settings: not given
In outline:
as §2
`C[C@]12CC[C@H]3[C@@H](CCC4=CC(=O)CC[C@@]43C)[C@@H]1CC(=O)OC2`: the half-inhibitory concentration (IC50) turned out to be 9.3 µM.
For the compound `C[C@]12CCC(=O)C=C1CC[C@@H]1[C@@H]2CC[C@]2(C)/C(=C/c3ccccn3)CC[C@@H]12`, the IC50 is > 100 µM.

The test system of the next data set is PC-3. In words: Antiproliferative activity against human PC3 cells.
Settings: not given
The data set is classed as functional, cell-based. The method in brief: as §1
For the compound `C[C@]12CC[C@H]3[C@@H](CCC4=CC(=O)CC[C@@]43C)[C@@H]1CC(=O)OC2`, the IC50 is > 100 µM.

The next data set deals with HeLa. As to the kind of experiment: Antiproliferative activity against human HeLa cells. The data set is classed as functional, cell-based.
Settings: not given
The method in brief: as §2
In the case of `C[C@]12CCC(=O)C=C1CC[C@@H]1[C@@H]2CC[C@]2(C)/C(=C/c3ccccn3)CC[C@@H]12`, the IC50 is > 100 µM.

For the next data set, the system named is HT-29. In words: Antiproliferative activity against human HT-29 cells. The data set is classed as functional, cell-based.
Settings: not given
In outline:
as §2
For the compound `C[C@]12CCC(=O)C=C1CC[C@@H]1[C@@H]2CC[C@]2(C)/C(=C/c3ccccn3)CC[C@@H]12`, the IC50 was > 100 µM.

Another data set has as its system A549. In words: Antiproliferative activity against human A549 cells. The data set is classed as functional, cell-based.
Settings: not given
The method in brief: as §2
In the case of `C[C@]12CCC(=O)C=C1CC[C@@H]1[C@@H]2CC[C@]2(C)/C(=C/c3ccccn3)CC[C@@H]12`, the IC50 is > 100 µM.

A further data set has as its system MRC5. In words: Antiproliferative activity against human MRC5 cells.
Settings: not given
The data set is classed as cell-based. In outline: as §2
Regarding `C[C@]12CC[C@H]3[C@@H](CCC4=CC(=O)CC[C@@]43C)[C@@H]1CC(=O)OC2`, the half-inhibitory concentration (IC50) was > 100 µM.
Regarding `C[C@]12CCC(=O)C=C1CC[C@@H]1[C@@H]2CC[C@]2(C)/C(=C/c3ccccn3)CC[C@@H]12`, the IC50 is > 100 µM.

The next data set concerns HT-29. In words: Potency index, ratio of doxorubicin IC50 to compound IC50 for antiproliferative activity against human HT-29 cells. The data set is classed as functional.
Settings: not given
Turning to `C[C@]12CC[C@H]3[C@@H](CC(=O)[C@H]4c5cccnc5CC[C@@]43C)[C@@H]1CC(=O)OC2`, the “Ratio IC50” value is on record as 5.

The target in the next data set is T1, Estrogen receptor (Homo sapiens, UniProt P03372).
T1 sequence (P03372 whole entry): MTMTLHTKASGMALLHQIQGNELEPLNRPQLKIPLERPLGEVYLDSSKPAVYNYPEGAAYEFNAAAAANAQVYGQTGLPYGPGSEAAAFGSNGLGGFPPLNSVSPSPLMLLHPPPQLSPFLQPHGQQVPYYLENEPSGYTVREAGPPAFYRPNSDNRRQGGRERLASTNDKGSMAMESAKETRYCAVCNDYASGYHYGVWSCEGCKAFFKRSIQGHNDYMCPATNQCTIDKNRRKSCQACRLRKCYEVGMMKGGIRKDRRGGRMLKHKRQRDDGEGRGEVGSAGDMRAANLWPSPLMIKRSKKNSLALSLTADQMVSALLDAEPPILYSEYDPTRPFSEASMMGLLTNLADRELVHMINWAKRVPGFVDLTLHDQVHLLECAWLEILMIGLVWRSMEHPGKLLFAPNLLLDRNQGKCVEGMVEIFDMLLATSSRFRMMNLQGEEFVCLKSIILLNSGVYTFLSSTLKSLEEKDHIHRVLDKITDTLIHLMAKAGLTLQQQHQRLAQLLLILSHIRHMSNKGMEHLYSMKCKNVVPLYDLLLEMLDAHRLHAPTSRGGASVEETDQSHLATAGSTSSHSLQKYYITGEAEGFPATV
As to the kind of experiment: Binding affinity to YFP-fused ERalpha LBD (unknown origin) by cell based fluorimetric assay.
Settings: not given
The method in brief: (§3)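 S. cerevisiae FY250 transformed with ERα, ERβ or AR LBD–EYFP constructs and grown at 28 °C in selection medium with 2% raffinose to OD600 0.4–0.6. Galactose (2% final) induced expression, with ligand added at 10 μM final and 1% DMSO as background. Cells incubated 14 h at 25 °C in the dark, then read at ex 485/em 538 nm and normalized to OD600. Result given as fold fluorescence over DMSO, mean of three probes.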
Regarding `C[C@]12CCC(=O)C=C1CC[C@@H]1[C@@H]2CC[C@]2(C)/C(=C/c3ccccn3)CC[C@@H]12`, the Activity entry is “Not Active”.
In the case of `C[C@]12CC[C@H]3[C@@H](CC(=O)[C@H]4c5cccnc5CC[C@@]43C)[C@@H]1CC(=O)OC2`, the Activity result is “Not Active”.

In a further data set the target is Estrogen receptor beta (Homo sapiens, UniProt Q92731). As to the kind of experiment: Binding affinity to YFP-fused ERbeta LBD (unknown origin) by cell based fluorimetric assay.
Chain of Estrogen receptor beta (Q92731 whole entry, the tested form may be a part): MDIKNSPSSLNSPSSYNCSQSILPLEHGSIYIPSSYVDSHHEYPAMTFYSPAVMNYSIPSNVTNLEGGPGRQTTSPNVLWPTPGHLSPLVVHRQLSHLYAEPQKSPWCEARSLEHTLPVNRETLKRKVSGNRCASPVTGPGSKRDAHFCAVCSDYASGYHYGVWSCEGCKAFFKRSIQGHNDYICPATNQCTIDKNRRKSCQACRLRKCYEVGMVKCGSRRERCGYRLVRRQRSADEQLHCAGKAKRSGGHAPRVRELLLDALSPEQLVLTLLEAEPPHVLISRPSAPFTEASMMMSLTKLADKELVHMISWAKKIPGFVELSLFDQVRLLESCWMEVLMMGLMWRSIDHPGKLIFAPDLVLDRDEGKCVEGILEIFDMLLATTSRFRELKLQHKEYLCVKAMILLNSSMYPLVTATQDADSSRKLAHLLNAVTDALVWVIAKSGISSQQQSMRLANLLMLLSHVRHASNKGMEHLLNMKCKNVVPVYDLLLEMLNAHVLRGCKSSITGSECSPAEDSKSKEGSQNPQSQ
Settings: not given
In outline:
as §3
For `C[C@]12CCC(=O)C=C1CC[C@@H]1[C@@H]2CC[C@]2(C)/C(=C/c3ccccn3)CC[C@@H]12`, the Activity entry was “Not Active”.
In the case of `C[C@]12CC[C@H]3[C@@H](CC(=O)[C@H]4c5cccnc5CC[C@@]43C)[C@@H]1CC(=O)OC2`, the Activity result is “Not Active”.

The target of a further data set is T2, Androgen receptor (Homo sapiens, UniProt P10275).
T2 sequence (P10275 whole entry): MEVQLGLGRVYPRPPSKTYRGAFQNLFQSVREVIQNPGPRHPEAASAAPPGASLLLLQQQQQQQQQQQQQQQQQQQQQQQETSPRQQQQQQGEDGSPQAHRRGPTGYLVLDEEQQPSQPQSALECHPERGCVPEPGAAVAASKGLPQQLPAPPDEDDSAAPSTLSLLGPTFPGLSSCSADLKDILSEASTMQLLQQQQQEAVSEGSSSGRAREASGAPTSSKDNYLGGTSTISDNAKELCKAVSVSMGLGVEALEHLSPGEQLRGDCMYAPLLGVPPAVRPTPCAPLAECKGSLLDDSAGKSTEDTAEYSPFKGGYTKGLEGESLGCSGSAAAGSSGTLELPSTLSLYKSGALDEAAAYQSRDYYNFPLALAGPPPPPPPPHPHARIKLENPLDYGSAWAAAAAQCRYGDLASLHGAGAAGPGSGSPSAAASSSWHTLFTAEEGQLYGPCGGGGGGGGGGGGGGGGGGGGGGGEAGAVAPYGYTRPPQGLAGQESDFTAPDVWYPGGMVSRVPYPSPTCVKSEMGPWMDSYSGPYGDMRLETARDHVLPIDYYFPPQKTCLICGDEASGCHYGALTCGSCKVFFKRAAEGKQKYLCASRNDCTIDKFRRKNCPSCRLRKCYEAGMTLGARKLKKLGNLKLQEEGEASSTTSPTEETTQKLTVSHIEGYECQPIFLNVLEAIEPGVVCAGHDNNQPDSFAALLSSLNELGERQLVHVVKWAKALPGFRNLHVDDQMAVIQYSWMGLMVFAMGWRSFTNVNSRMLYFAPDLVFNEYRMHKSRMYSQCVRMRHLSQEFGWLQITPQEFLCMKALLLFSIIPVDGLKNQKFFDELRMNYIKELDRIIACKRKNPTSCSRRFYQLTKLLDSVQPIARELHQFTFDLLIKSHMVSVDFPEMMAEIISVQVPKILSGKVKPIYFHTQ
In words: Binding affinity to YFP-fused AR (unknown origin) by cell based fluorimetric assay.
Settings: not given
The method in brief: as §3
For `C[C@]12CCC(=O)C=C1CC[C@@H]1[C@@H]2CC[C@]2(C)/C(=C/c3ccccn3)CC[C@@H]12`, the Activity result was “Not Active”.
As for `C[C@]12CC[C@H]3[C@@H](CC(=O)[C@H]4c5cccnc5CC[C@@]43C)[C@@H]1CC(=O)OC2`, the Activity result was “Not Active”.
